The source of these data is paper PMC4677462 (Organic & biomolecular chemistry, 2012).

The test system of assay [1] is HIF-1α. The assay can be described thus: HIF-1α stabilisation immunoblot in Hep3B cells. The assay is classed as cell-based, human. Particulars: for Cell-based activity HIF-1α Induction: methyl or ethyl esters (numbers in parentheses) tested, 0.1 mM and 1 mM; for Cell-based activity HIF-1α Induction / HIF-1α stabilization / HIF-1α stabilization in presence of Fe(II): Hep3B cells, 6 h; for HIF-1α stabilization: absence of added Fe(II); for HIF-1α stabilization in presence of Fe(II): equimolar amount of Fe(II). An outline of the steps: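 Confluent human Hep3B hepatoma cells given methyl or ethyl ester forms of test compounds (100 mM DMSO stock) for 6 h under normoxia. Fe(II) experiments added equimolar Fe(II) either at the start or for the final 2 h, with DFO and DMOG as comparators. Whole-cell lysate immunoblots probed with mouse anti-HIF-1α (clone 54).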
A general note: A western blot detects proteins with antibodies after separation by electrophoresis.

In a further assay the target is PHD2 (Homo sapiens, UniProt Q9GZT9). In words: AlphaScreen PHD2 inhibition assay. The format is biochemical. Particulars: 10μM and 300μM of compounds.
For assay [2], the target named is catalytic domain of PHD2 (residues 181-426) (Homo sapiens, UniProt Q9GZT9). In words: Non-denaturing ESI-MS binding to PHD2 in presence of Fe. Particulars: standard conditions; for PHD2-iron-compound complex formation / binding of a second iron in ESI-MS: 2 equiv. Fe(II), 1 equiv. compound; for ESI-MS competition with NOG for binding to PHD2: equimolar NOG.
For assay [3], the system named is HIF-1α. In words: HIF-1α stabilisation immunoblot in RCC4/VHL cells. The following applies: 200 μM and 1mM. The assay is classed as cell-based, human.
Assay [4] deals with HIF prolyl and asparaginyl hydroxylases. The assay can be described thus: HIF-1α prolyl. The assay is classed as cell-based, human. The following applies: RCC4 cells, 1 mM and 2 mM. In short, it runs like this: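 VHL-defective RCC4 renal carcinoma cells carrying empty vector (RCC4/VA), which cannot degrade HIF-1α by the proteasome, grown to confluence and treated 5 h with test compound from 100 mM DMSO stock. Whole-cell lysate immunoblots probed with Hyp564- and HyAsn803-specific antibodies. Signals normalised to HIF-1α band intensity, with β-tubulin/β-actin as loading controls. DMSO negative and DMOG positive controls.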

Sequence of catalytic domain of PHD2 (residues 181-426) (Q9GZT9 181-426): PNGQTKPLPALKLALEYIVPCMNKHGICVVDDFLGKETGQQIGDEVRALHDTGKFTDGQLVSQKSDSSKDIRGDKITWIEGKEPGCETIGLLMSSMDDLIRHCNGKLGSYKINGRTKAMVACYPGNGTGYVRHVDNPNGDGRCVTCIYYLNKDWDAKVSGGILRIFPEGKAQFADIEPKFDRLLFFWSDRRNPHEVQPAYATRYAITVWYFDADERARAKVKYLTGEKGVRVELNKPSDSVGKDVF
Sequence of PHD2 (Q9GZT9 181-426): as above

In the case of `O=C(O)CNC(=O)c1nc(Cl)c2ccccc2c1O` [BIQ, 2-(1-chloro-4-hydroxyisoquinoline-3-carboxamido)acetic acid], the “Cell-based activity HIF-1α Induction” value in the assay on HIF-1α [1] is “Active”.

On to `O=C(O)CCCC(=O)NNC(=O)c1ccccn1` [Compound 2], for which the “PHD2 inhibition in initial two-concentration screening” value on PHD2 is on record as “weak PHD2 inhibitors”. In addition, the “PHD2-iron-compound complex formation / binding of a second iron in ESI-MS” value in assay [2] was “formed a two-iron complex with PHD2”.

As for `O=C(O)/C=C\C(=O)NNC(=O)c1ccccn1` [Compound 4], the “PHD2 inhibition in initial two-concentration screening” value at PHD2 is reported as “weak PHD2 inhibitors”.

In the case of `O=C(O)/C=C/C(=O)NNC(=O)c1ccccn1` [Compound 5], the “PHD2-iron-compound complex formation / binding of a second iron in ESI-MS” value in assay [2] is recorded as “only bound to one iron”. Moreover, the HIF-1α upregulation entry in the assay on HIF-1α [3] was “upregulated HIF-1α, but to a lesser extent than its ester”.

Take `O=C(O)/C=C/C(=O)NNC(=O)c1cccnc1` [Compound 9]: the “ESI-MS competition with NOG for binding to PHD2” value in assay [2] was “compete effectively with NOG for binding to PHD2”.

As to `O=C(O)CCC(=O)NNC(=O)c1cc2ccccc2cn1` [Compound 11], the “ESI-MS competition with NOG for binding to PHD2” value in assay [2] is “compete effectively with NOG for binding to PHD2”. Besides, the “HIF-1α levels, free carboxylate compounds” value with HIF-1α [1] (human hepatoma Hep3B cells, free acid form) is on record as “did not up-regulate HIF-1α levels”.

On to `O=C(O)/C=C/C(=O)NNC(=O)c1cc2ccccc2cn1` [Compound 14], for which the HIF-1α upregulation entry in the assay with HIF-1α [3] is on record as “almost no HIF-1α induction”.

Take `CC(=O)N(O)CCCCCNC(=O)CCC(=O)N(O)CCCCCNC(=O)CCC(=O)N(O)CCCCCN` [DFO, deferoxamine]: in the assay on HIF-1α [1], the HIF-1α stabilization entry was “induced HIF-1α stabilization” and the “HIF-1α stabilization in presence of Fe(II)” value is listed as “HIF-1α stabilization was not observed”.

Regarding `COC(=O)CNC(=O)C(=O)OC` [DMOG, Dimethyloxalyl glycine], in the assay on HIF-1α [1], the HIF-1α stabilization entry is “induced HIF-1α stabilization”, the “HIF-1α stabilization in presence of Fe(II)” value is “reduction in HIF-1α stabilization” and the “Cell-based activity HIF-1α Induction” value was “Active”. For the same compound, the “Inhibition of HIF prolyl-hydroxylation” value in assay [4] was “only partially inhibited”.
